Assay results taken from ChEMBL document CHEMBL2311404, “Synthesis, antibacterial activity and docking of 14-membered 9-O-(3-arylalkyl) oxime 11,12-cyclic carbonate ketolides” (2013).
≈ marks a conversion by molar mass, not a printed value.

Tests used:
Assay type in all cases: functional
Staphylococcus hominis = assay: Antibacterial activity against methicillin-resistant, inducible MLS-resistant, coagulase-deficient Staphylococcus hominis E 3 by broth microdilution method
Procedure, shortened: (§1)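 Clinical isolates confirmed by 16S rDNA sequencing. MIC determined by broth microdilution following CLSI recommendations. Quality-control strains were S. aureus ATCC 29213 and S. pneumoniae ATCC 49619. Azithromycin and clarithromycin were run in parallel as reference agents.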

Staphylococcus aureus [1] = assay: Antibacterial activity against erythromycin-susceptible Staphylococcus aureus ATCC 29213 by broth microdilution method
Procedure, shortened: (§2)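 MIC by broth microdilution following CLSI recommendations. Clinical isolates were identified by 16S rDNA sequencing and labeled by genotype and phenotype. S. aureus ATCC 29213 and S. pneumoniae ATCC 49619 served as control strains, with azithromycin and clarithromycin as reference agents.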

Streptococcus pyogenes [2] = assay: Antibacterial activity against erythromycin-susceptible Streptococcus pyogenes A3 by broth microdilution method; procedure, shortened: as §2
[3] = system: Staphylococcus epidermidis; assay: Antibacterial activity against methicillin-susceptible, inducible MLS-resistant Staphylococcus epidermidis E 1 by broth microdilution method; procedure, shortened: as §1
[4] = system: Streptococcus dysgalactiae; assay: Antibacterial activity against erythromycin-resistant Streptococcus dysgalactiae A1 expressing efflux pump by broth microdilution method; procedure, shortened: as §1
Staphylococcus aureus [5] = assay: Antibacterial activity against methicillin-resistant, inducible MLS-resistant Staphylococcus aureus PU 32 expressing ermA gene by broth microdilution method; procedure, shortened: as §1
Streptococcus pneumoniae [6] = assay: Antibacterial activity against penicillin-resistant, constitutive MLS-resistant Streptococcus pneumoniae PU 11 expressing erm and mef genes by broth microdilution method; procedure, shortened: as §1
[7] = system: Staphylococcus haemolyticus; assay: Antibacterial activity against methicillin-resistant, constitutive MLS-resistant, coagulase-deficient Staphylococcus haemolyticus PU 19 expressing ermA gene by broth microdilution method; procedure, shortened: as §1
Streptococcus pneumoniae [8] = assay: Antibacterial activity against penicillin-susceptible Streptococcus pneumoniae PU 09 expressing mef gene by broth microdilution method; procedure, shortened: as §2
[9] = system: Staphylococcus epidermidis; assay: Antibacterial activity against methicillin-resistant, constitutive MLS-resistant Staphylococcus epidermidis E 2 by broth microdilution method; procedure, shortened: as §1
Streptococcus pneumoniae [10] = assay: Antibacterial activity against erythromycin-sensitive Streptococcus pneumoniae ATCC 49619 by broth microdilution method; procedure, shortened: as §2
Streptococcus pyogenes [11] = assay: Antibacterial activity against constitutive MLS-resistant Streptococcus pyogenes A2 by broth microdilution method; procedure, shortened: as §1
Streptococcus pneumoniae [12] = assay: Antibacterial activity against penicillin-susceptible, constitutive MLS-resistant Streptococcus pneumoniae PU 27 expressing erm gene by broth microdilution method; procedure, shortened: as §1
Staphylococcus aureus [13] = assay: Antibacterial activity against methicillin-sensitive, inducible MLS-resistant Staphylococcus aureus PU 64 expressing ermA gene by broth microdilution method; procedure, shortened: as §1
Staphylococcus aureus [14] = assay: Antibacterial activity against methicillin-resistant, constitutive MLS-resistant Staphylococcus aureus PU 20 expressing ermC gene by broth microdilution method; procedure, shortened: as §1

Row | SMILES | MIC (Staphylococcus hominis) [µg/mL] | MIC (Staphylococcus aureus [1]) [µg/mL] | MIC (Streptococcus pyogenes [2]) [µg/mL] | MIC [3] [µg/mL] | MIC [4] [µg/mL] | MIC (Staphylococcus aureus [5]) [µg/mL] | MIC (Streptococcus pneumoniae [6]) [µg/mL] | MIC [7] [µg/mL] | MIC (Streptococcus pneumoniae [8]) [µg/mL] | MIC [9] [µg/mL] | MIC (Streptococcus pneumoniae [10]) [µg/mL] | MIC (Streptococcus pyogenes [11]) [µg/mL] | MIC (Streptococcus pneumoniae [12]) [µg/mL] | MIC (Staphylococcus aureus [13]) [µg/mL] | MIC (Staphylococcus aureus [14]) [µg/mL]
1 | CC[C@H]1OC(=O)[C@H](C)C(=O)[C@H](C)[C@@H](O[C@@H]2O[C@H](C)C[C@H](N(C)C)[C@H]2O)[C@](C)(OC)C[C@@H](C)/C(=N\OCC#Cc2cccs2)[C@H](C)[C@H]2OC(=O)O[C@@]21C | 1 (≈ 1.34 µM) | 1 (≈ 1.34 µM) | 0.25 (≈ 0.334 µM) | 1 (≈ 1.34 µM) | 1 (≈ 1.34 µM) | 1 (≈ 1.34 µM) | 64 (≈ 85.5 µM) | 64 (≈ 85.5 µM) | 1 (≈ 1.34 µM) | 64 (≈ 85.5 µM) | 0.25 (≈ 0.334 µM) | 32 (≈ 42.7 µM) | 4 (≈ 5.34 µM) | – | –
2 | CC[C@H]1OC(=O)[C@H](C)C(=O)[C@H](C)[C@@H](O[C@@H]2O[C@H](C)C[C@H](N(C)C)[C@H]2O)[C@](C)(OC)C[C@@H](C)/C(=N\OCC#Cc2ccccn2)[C@H](C)[C@H]2OC(=O)O[C@@]21C | 0.125 (≈ 0.168 µM) | 0.064 (≈ 0.086 µM) | ≤ 0.008 | 0.125 (≈ 0.168 µM) | 0.064 (≈ 0.086 µM) | 0.125 (≈ 0.168 µM) | 128 (≈ 172 µM) | > 256 | 0.25 (≈ 0.336 µM) | > 256 | ≤ 0.008 | 128 (≈ 172 µM) | 0.5 (≈ 0.672 µM) | – | –
3 | CC[C@H]1OC(=O)[C@H](C)C(=O)[C@H](C)[C@@H](O[C@@H]2O[C@H](C)C[C@H](N(C)C)[C@H]2O)[C@](C)(OC)C[C@@H](C)/C(=N\OCC#Cc2cccnc2)[C@H](C)[C@H]2OC(=O)O[C@@]21C | 0.125 (≈ 0.168 µM) | 0.064 (≈ 0.086 µM) | ≤ 0.008 | 0.125 (≈ 0.168 µM) | 0.125 (≈ 0.168 µM) | 0.125 (≈ 0.168 µM) | 128 (≈ 172 µM) | > 256 | 0.25 (≈ 0.336 µM) | 256 (≈ 344 µM) | ≤ 0.008 | 64 (≈ 86 µM) | 0.25 (≈ 0.336 µM) | – | –
4 | CC[C@H]1OC(=O)[C@H](C)C(=O)[C@H](C)[C@@H](O[C@@H]2O[C@H](C)C[C@H](N(C)C)[C@H]2O)[C@](C)(OC)C[C@@H](C)/C(=N\OCC#Cc2cncnc2)[C@H](C)[C@H]2OC(=O)O[C@@]21C | 0.064 (≈ 0.0859 µM) | 0.125 (≈ 0.168 µM) | 0.016 (≈ 0.0215 µM) | 0.064 (≈ 0.0859 µM) | 0.125 (≈ 0.168 µM) | 0.125 (≈ 0.168 µM) | 128 (≈ 172 µM) | 256 (≈ 344 µM) | 0.25 (≈ 0.336 µM) | > 256 | 0.032 (≈ 0.043 µM) | 128 (≈ 172 µM) | 0.25 (≈ 0.336 µM) | 0.064 (≈ 0.0859 µM) | 256 (≈ 344 µM)
5 | CC[C@H]1OC(=O)[C@H](C)C(=O)[C@H](C)[C@@H](O[C@@H]2O[C@H](C)C[C@H](N(C)C)[C@H]2O)[C@](C)(OC)C[C@@H](C)/C(=N\OCC#Cc2ccc(-c3ccccn3)s2)[C@H](C)[C@H]2OC(=O)O[C@@]21C | 8 (≈ 9.68 µM) | 1 (≈ 1.21 µM) | 0.125 (≈ 0.151 µM) | 4 (≈ 4.84 µM) | 2 (≈ 2.42 µM) | 1 (≈ 1.21 µM) | 32 (≈ 38.7 µM) | – | 2 (≈ 2.42 µM) | 128 (≈ 155 µM) | ≤ 0.008 | 32 (≈ 38.7 µM) | 0.25 (≈ 0.303 µM) | – | –
6 | CC[C@H]1OC(=O)[C@H](C)C(=O)[C@H](C)[C@@H](O[C@@H]2O[C@H](C)C[C@H](N(C)C)[C@H]2O)[C@](C)(OC)C[C@@H](C)/C(=N\OCC#Cc2ccc(C(=O)c3ccccc3)s2)[C@H](C)[C@H]2OC(=O)O[C@@]21C | 2 (≈ 2.34 µM) | 2 (≈ 2.34 µM) | 0.064 (≈ 0.075 µM) | 2 (≈ 2.34 µM) | 2 (≈ 2.34 µM) | 2 (≈ 2.34 µM) | 64 (≈ 75 µM) | 128 (≈ 150 µM) | 2 (≈ 2.34 µM) | 128 (≈ 150 µM) | 0.125 (≈ 0.147 µM) | 32 (≈ 37.5 µM) | 1 (≈ 1.17 µM) | – | –
7 | CC[C@H]1OC(=O)[C@H](C)C(=O)[C@H](C)[C@@H](O[C@@H]2O[C@H](C)C[C@H](N(C)C)[C@H]2O)[C@](C)(OC)C[C@@H](C)/C(=N\OCC#Cc2ccc3[nH]ccc3c2)[C@H](C)[C@H]2OC(=O)O[C@@]21C | 8 (≈ 10.2 µM) | 1 (≈ 1.28 µM) | 0.5 (≈ 0.639 µM) | 2 (≈ 2.56 µM) | 2 (≈ 2.56 µM) | 2 (≈ 2.56 µM) | 128 (≈ 164 µM) | – | 2 (≈ 2.56 µM) | > 256 | 0.5 (≈ 0.639 µM) | 128 (≈ 164 µM) | 4 (≈ 5.12 µM) | – | –
